# In ChEMBL document CHEMBL2150893, “Synthesis of β-ionone derived chalcones as potent antimicrobial agents” (2012):
# Calls of active or inactive are those of the source. The rule behind the calls is not given here.
# Tests used:
# Bacillus subtilis = assay: Antibacterial activity against Bacillus subtilis MTCC 2451 after 24 hrs by serial dilution method; format: functional; conditions: MTCC 2451, 24 h
# Summary of the method: (§1)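 Serial tube dilution MIC. Strains were grown in nutrient broth to an OD600 of 0.4-0.6. Compounds were tested at 0.78, 1.56, 3.12, 6.25, 12.5, 25 and 50 µg/ml, each in a separate tube containing 5 ml nutrient broth plus 1 ml compound solution. Tubes were incubated 24 h with shaking at 180 rpm. Growth was followed by optical density at 600 nm.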
# [1] = Antifungal activity against Cryptococcus gastricus MTCC 1715 after 24 hrs by serial dilution method; format: functional; conditions: Goffeauzyma gastrica
# Summary of the method: (§2)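 Fungal MIC by serial tube dilution. Dilutions of test compounds (1.9–500 µg/ml) were made from stock solution. Each tube held 1 ml nutrient broth and received 20 µl of standard strain culture.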
# Staphylococcus aureus = assay: Antibacterial activity against Staphylococcus aureus MTCC 96 after 24 hrs by serial dilution method; format: functional; conditions: MTCC 96, 24 h; summary of the method: as §1
# Escherichia coli = assay: Antibacterial activity against Escherichia coli MTCC 82 after 24 hrs by serial dilution method; format: functional; conditions: MTCC 82, 24 h; summary of the method: as §1
# Pseudomonas aeruginosa = assay: Antibacterial activity against Pseudomonas aeruginosa MTCC 2642 after 24 hrs by serial dilution method; format: functional; conditions: MTCC 2642, 24 h; summary of the method: as §1
# Salmonella typhi = assay: Antibacterial activity against Salmonella typhi after 24 hrs by serial dilution method; format: functional, Salmonella enterica subsp. enterica serovar Typhi; conditions: Salmonella enterica
# Summary of the method: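 Serial tube dilution MIC in nutrient broth. Bacteria were grown until OD600 reached 0.4-0.6. Tubes held 5 ml broth plus 1 ml compound at 0.78, 1.56, 3.12, 6.25, 12.5, 25 or 50 µg/ml and were shaken at 180 rpm for 24 h. Initial medium OD was read at 600 nm.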
# Klebsiella pneumoniae = assay: Antibacterial activity against Klebsiella pneumoniae MTCC 530 after 24 hrs by serial dilution method; format: functional, organism-based
# Aspergillus niger = assay: Antifungal activity against Aspergillus niger MTCC 1344 after 24 hrs by serial dilution method; format: functional; conditions: MTCC 1344, 24 h; summary of the method: as §2
# Saccharomyces cerevisiae = assay: Antifungal activity against Saccharomyces cerevisiae MTCC 172 after 24 hrs by serial dilution method; format: functional; conditions: MTCC 172, 24 h; summary of the method: as §2
# Candida albicans = assay: Antifungal activity against Candida albicans MTCC 3018 after 24 hrs by serial dilution method; format: functional; conditions: MTCC 3018, 24 h; summary of the method: as §2
# Nannizzia gypsea = assay: Antifungal activity against Microsporum gypseum MTCC 4490 after 24 hrs by serial dilution method; format: functional; conditions: MTCC 4490, 24 h; summary of the method: as §2
Compound,MIC (Bacillus subtilis) [µg/mL],MIC [1] [µg/mL],MIC (Staphylococcus aureus) [µg/mL],MIC (Escherichia coli) [µg/mL],MIC (Pseudomonas aeruginosa) [µg/mL],MIC (Salmonella typhi) [µg/mL],Activity (Klebsiella pneumoniae),MIC (Aspergillus niger) [µg/mL],MIC (Saccharomyces cerevisiae) [µg/mL],MIC (Candida albicans) [µg/mL],MIC (Nannizzia gypsea) [µg/mL]
CC1=C(/C=C/C(=O)/C=C/c2ccccc2)C(C)(C)CCC1,3.12,78,3.12,1.56,12.5,12.5,inactive,> 100,61.5,> 100,> 100
CC1=C(/C=C/C(=O)/C=C/c2ccc(F)cc2)C(C)(C)CCC1,25,> 100,25.5,> 100,–,–,–,15.6,15.6,12.5,> 100
CC1=C(/C=C/C(=O)/C=C/c2ccccc2Cl)C(C)(C)CCC1,0.78,> 100,1.56,1.56,12.5,> 100,–,33.5,12.5,11.5,94
CC1=C(/C=C/C(=O)/C=C/c2ccccc2F)C(C)(C)CCC1,–,> 100,> 100,> 100,–,> 100,–,9.9,11.4,44.5,> 100
CC1=C(/C=C/C(=O)/C=C/c2ccoc2)C(C)(C)CCC1,22.5,72.5,–,> 100,> 100,74,–,61.4,> 100,74,> 100
CC1=C(/C=C/C(=O)/C=C/c2ccc(C#N)cc2)C(C)(C)CCC1,> 100,> 100,42,37,–,> 100,–,52.4,> 100,80,90.5
OC(Cn1cncn1)(Cn1cncn1)c1ccc(F)cc1F [FLUCONAZOLE],–,31.2,–,–,–,–,–,1.9,1.9,3.9,1.9
COc1cc(/C=C/C(=O)/C=C/C2=C(C)CCCC2(C)C)cc(OC)c1OC,> 100,–,19.5,–,22.5,45,inactive,–,–,–,–
COc1ccccc1/C=C/C=C/C(=O)/C=C/C1=C(C)CCCC1(C)C,25,19.5,> 100,> 100,32.5,> 100,–,80,34,> 100,71.5
CC1=C(/C=C/C(=O)/C=C/c2cccnc2)C(C)(C)CCC1,6.25,> 100,6.25,12.5,12.5,> 100,inactive,3.9,10.5,35,> 100
CC1=C(/C=C/C(=O)/C=C/c2ccccc2Br)C(C)(C)CCC1,40.2,> 100,25,–,> 100,–,–,7.6,3.9,31.2,> 100
CC1=C(/C=C/C(=O)/C=C/c2ccc(C)cc2)C(C)(C)CCC1,25,> 100,> 100,–,65,> 100,–,> 100,40.5,46,> 100
CC1=C(/C=C/C(=O)/C=C/c2ccc([N+](=O)[O-])cc2)C(C)(C)CCC1,3.12,90.4,25,6.25,12.5,> 100,–,9.6,19.5,11.2,82
COc1ccccc1/C=C/C(=O)/C=C/C1=C(C)CCCC1(C)C,25,> 100,22.2,31.5,> 100,> 100,–,92.5,61.4,> 100,88.5
COc1ccc(/C=C/C(=O)/C=C/C2=C(C)CCCC2(C)C)cc1,–,–,25,> 100,–,> 100,–,–,–,–,–
CC1=C(/C=C/C(=O)/C=C/c2ccc(Cl)cc2)C(C)(C)CCC1,6.25,> 100,25,3.12,12.5,> 100,inactive,> 100,12.5,> 100,> 100
COc1ccc(/C=C/C(=O)/C=C/C2=C(C)CCCC2(C)C)cc1OC,22.5,–,–,42,55.5,> 100,–,–,–,–,–
CC1=C(/C=C/C(=O)/C=C/C=C/c2ccccc2)C(C)(C)CCC1,3.12,55.5,6.25,6.25,> 100,50,inactive,25,80,> 100,> 100
CC1=C(/C=C/C(=O)/C=C/c2ccc(Br)cc2)C(C)(C)CCC1,–,–,–,> 100,> 100,> 100,–,–,–,–,–
O=C(O)c1cn(C2CC2)c2cc(N3CCNCC3)c(F)cc2c1=O [CIPROFLOXACIN],0.75,–,1.2,0.9,1.8,–,–,–,–,–,–
CC1=C(/C=C/C(=O)/C=C/c2ccc(Cl)c(Cl)c2)C(C)(C)CCC1,25,–,32.5,22,–,> 100,–,–,–,–,–
COC1=CC(=O)C[C@@H](C)[C@]12Oc1c(Cl)c(OC)cc(OC)c1C2=O [GRISEOFULVIN],–,1.9,–,–,–,–,–,1.9,1.9,1.9,1.9
CC1=C(/C=C/C(=O)/C=C/c2ccccc2[N+](=O)[O-])C(C)(C)CCC1,3.12,58.4,6.25,12.5,3.12,25,inactive,32.4,42.5,> 100,> 100
CC1=C(/C=C/C(=O)/C=C/c2ccccc2C)C(C)(C)CCC1,25,> 100,> 100,30.5,–,55.5,inactive,> 100,96,72,> 100
CC1=C(/C=C/C(=O)/C=C/c2cccc3ccccc23)C(C)(C)CCC1,25,> 100,25,55.5,–,–,–,55,> 100,71.5,98
CC1(C)S[C@@H]2[C@H](NC(=O)[C@H](N)c3ccc(O)cc3)C(=O)N2[C@H]1C(=O)O [AMOXICILLIN],0.5,–,0.5,0.12,1,0.9,–,–,–,–,–
